Data published in PMC9713862 (ACS Omega, 2022).
Marks after values point to notes of the source that are not given here.

What was measured:
[1] = molecular target: apo-transferrin (apoTf) (Homo sapiens, UniProt P02787); assay: Stability assessment in apoTf solution; type: in vitro ADME; conditions: 74 kBq/100 μL added to same volume of 0.2 mM apoTf in 200 mM sodium bicarbonate buffer pH 7.4 (ApoTf 0.1 mM), 37 °C, 5% CO2, RP-TLC, mean ± SD (n = 5)
Method in brief: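 [67Ga]-labelled test compound was HPLC-purified and taken up in D-PBS(−). 74 kBq/100 μL was mixed with an equal volume of 0.2 mM (stock) apoTf in 200 mM sodium bicarbonate, pH 7.4. The mix was held at 37 °C under 5% CO2. At 3 and 24 h, 5 μL aliquots were analysed by RP-18 TLC in 0.1% aqueous TFA/MeCN with 0.1% TFA (2:3).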

[2] = Ga complex with N3O3 configuration, 1.5 h; cited from earlier work

Chain of apo-transferrin (apoTf) (P02787 20-698): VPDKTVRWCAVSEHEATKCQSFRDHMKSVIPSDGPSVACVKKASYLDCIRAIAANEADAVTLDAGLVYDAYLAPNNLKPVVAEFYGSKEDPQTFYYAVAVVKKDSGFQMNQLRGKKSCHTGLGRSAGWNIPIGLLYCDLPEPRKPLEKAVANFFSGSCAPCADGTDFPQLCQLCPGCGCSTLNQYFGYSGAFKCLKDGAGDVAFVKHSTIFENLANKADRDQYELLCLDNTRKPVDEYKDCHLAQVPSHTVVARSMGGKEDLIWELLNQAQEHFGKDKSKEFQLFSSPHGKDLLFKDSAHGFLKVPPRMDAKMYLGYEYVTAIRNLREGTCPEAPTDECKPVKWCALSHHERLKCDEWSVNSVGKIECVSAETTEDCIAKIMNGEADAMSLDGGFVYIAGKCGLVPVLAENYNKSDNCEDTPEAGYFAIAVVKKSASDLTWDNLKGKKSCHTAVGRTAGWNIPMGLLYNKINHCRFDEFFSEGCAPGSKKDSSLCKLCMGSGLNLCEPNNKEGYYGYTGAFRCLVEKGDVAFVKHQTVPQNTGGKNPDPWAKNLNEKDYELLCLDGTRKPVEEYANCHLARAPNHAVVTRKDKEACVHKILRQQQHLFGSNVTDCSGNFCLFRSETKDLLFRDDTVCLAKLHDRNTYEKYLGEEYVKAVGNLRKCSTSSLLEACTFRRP

Structure (SMILES) | Stability of 67Ga-labeled model chelators, ApoTf (0.1 mM), 3 h [1] | Stability of 67Ga-labeled model chelators, ApoTf (0.1 mM), 24 h [1] | Ga complex decomposed in human serum [2] [%]
CCCCNC(=O)CN1CCN(CC(=O)[O-])CCN(CC(=O)[O-])CCN(CC(=O)[O-])CC1.[67Ga+3] [[^67Ga]Ga-DO3AM^Bu] | 87.4 ± 0.5 ^b ^c | 43.1 ± 1.1 ^b ^c | –
O=C(O)CN1CCOCCN(CC(=O)O)CCN(CC(=O)O)CC1 [oxo-DO3A] | – | – | > 80
O=C([O-])CN1CCN(CC(=O)[O-])CCN(CC(=O)[O-])CCN(CC(=O)[O-])CC1.[67Ga+3] [[^67Ga]Ga-DOTA, reference compound] | 96.4 ± 0.2 | 89.6 ± 0.5 | –
O=C([O-])CN1CCN(CC(=O)[O-])CCN(CC(=O)[O-])C(Cc2ccc([N+](=O)[O-])cc2)CN(CC(=O)[O-])CC1.[67Ga+3] (centres unmarked) [[^67Ga]Ga-p-NO2-Bn-DOTA (A)] | 95.1 ± 1.2 ^d ^e ^f | 90.3 ± 0.7 ^c ^d ^e ^f | –
CCCCNC(=O)CCC(C(=O)[O-])N1CCN(CC(=O)[O-])CCN(CC(=O)[O-])CCN(CC(=O)[O-])CC1.[67Ga+3] (centres unmarked) [[^67Ga]Ga-DOTAGAM^Bu] | 80.0 ± 1.3 ^b ^c ^d | 27.5 ± 4.6 ^b ^c ^d | –
O=C([O-])CN1CCN(CC(=O)[O-])CCN(Cc2ccc([N+](=O)[O-])cc2)CCN(CC(=O)[O-])CC1.[67Ga+3] [[^67Ga]Ga-p-NO2-Bn-DO3A] | 93.8 ± 0.6 ^b | 67.5 ± 0.6 ^b | –
